# From the RNAGym collection of RNA variant scans (doi:10.1002/anie.201605470)
# B1: Osa-1-4 twister ribozyme (parent)
# chain: CCGCCUAACACUGCCAAUGCCGGUCCCAAGCCCGGAUAAAAGUGGAGGGGGCGG
# Variants of: B1
# Assay: self-cleavage, relative activity (ratio to wild type); higher = more cleavage; co-transcriptional
# How it was run: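 Relative activity is the fraction cleaved divided by that of the wild-type ribozyme. The library came from a DNA template for a 54-nucleotide Oryza sativa twister ribozyme, doped at the 48 positions downstream of the cleavage site with 97 % wild-type base and 1 % of each other base. After 2 h of in vitro transcription at 37 °C with co-transcriptional self-cleavage, the RNA was reverse-transcribed with a template-switching oligonucleotide, amplified by PCR and deep-sequenced, and reads with or without upstream sequence gave the cleavage status.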
row,Variant,self-cleavage
1,A10C G30A,0.01
2,A10C G30U,0.01
3,A10C G53C,0.02
4,A10C G53A,0.11
5,A10C G53U,0.06
6,A10C C11A,0.1
7,A10C C11U,0.51
8,A10C C11G,0.04
9,C9U G53C,0.05
10,C9U G53A,0.63
11,C9U G53U,0.17
12,A10C G45U,0.02
13,A10C G45A,0.02
14,A10C G45C,0.02
15,A10G A29C,0.05
16,A10G A29G,0.09
17,A10G A29U,0.07
18,A10G G23A,0.1
19,A10G G23C,0.05
20,A10G G23U,0.05
21,A10G G34U,0.14
22,A10G G34A,0.24
23,A10G G34C,0.12
24,A10C U37G,0.11

row,Variant,self-cleavage
1,A10C U37C,0.09
2,A10C U37A,0.11
3,A10C G51A,0.06
4,A10C G51C,0.02
5,A10C G51U,0.04
6,C9U G34A,0.41
7,C9U G34U,0.28
8,C9U G34C,0.11
9,A10C G13C,0.02
10,A10C G13U,0.03
11,A10C G13A,0.02
12,C9U G50C,0.73
13,C9U G50U,0.86
14,C9U G50A,0.28
15,A10G G44C,0.81
16,A10G G44A,0.72
17,A10G G44U,0.87
18,A10G C32U,0.1
19,A10G C32A,0.07
20,A10G C32G,0.15
21,A10C U12A,0.03
22,A10C U12C,0.06
23,A10C U12G,0.04
24,A10C C52U,0.11

row,Variant,self-cleavage
1,A10C C52G,0.11
2,A10C C52A,0.06
3,A10C G23A,0.03
4,A10C G23U,0.02
5,A10C G23C,0.01
6,A10C A8C,0.15
7,A10C A8G,0.06
8,A10C A8U,0.04
9,A10C G35C,0.03
10,A10C G35A,0.07
11,A10C G35U,0.04
12,A10C C21U,0.06
13,A10C C21G,0.01
14,A10C C21A,0.04
15,A10G A36G,0.86
16,A10G A36C,0.26
17,A10G A36U,0.94
18,C9G U37A,0.76
19,C9G U37G,0.92
20,C9G U37C,0.94
21,A10C A46U,0.02
22,A10C A46C,0.02
23,A10C A46G,0.03
24,A10C A16C,0.09

row,Variant,self-cleavage
1,A10C A16U,0.08
2,A10C A16G,0.14
3,C9U G30U,0.02
4,C9U G30A,0.02
5,C9U G30C,0.03
6,A10C C25G,0.01
7,A10C C25U,0.04
8,A10C C25A,0.03
9,A10C G49U,0.02
10,A10C G49A,0.02
11,A10C G49C,0.02
12,A10G A39C,0.61
13,A10G A39U,0.69
14,A10G A39G,0.82
15,C9U G47C,0.02
16,C9U G47U,0.06
17,C9U G47A,0.06
18,A10C C26U,0.03
19,A10C C26G,0.03
20,A10C C26A,0.03
21,A10G G47C,0.07
22,A10G G47A,0.13
23,A10G G47U,0.12
24,A10C C33U,0.04

row,Variant,self-cleavage
1,A10C C33A,0.03
2,A10C C33G,0.02
3,A10C A17G,0.1
4,A10C A17U,0.08
5,A10C A17C,0.03
6,A10C A7C,0.04
7,A10C A7U,0.06
8,A10C A7G,0.06
9,A10G A7U,0.09
10,A10G A7G,0.39
11,A10G A7C,0.06
12,C9U U12C,0.05
13,C9U U12G,0.06
14,C9U U12A,0.24
15,A10G C25A,0.07
16,A10G C25U,0.4
17,A10G C25G,0.08
18,A10G C14G,0.16
19,A10G C14A,0.11
20,A10G C14U,0.28
21,C9G U43C,0.16
22,C9G U43G,0.21
23,C9G U43A,0.87
24,A10C C14A,0.02

row,Variant,self-cleavage
1,A10C C14U,0.03
2,A10C C14G,0.04
3,C9U U18C,0.53
4,C9U U18G,0.57
5,C9U U18A,0.6
6,A10G G50U,0.98
7,A10G G50C,0.82
8,A10G G50A,0.49
9,A10G G22C,0.05
10,A10G G22A,0.38
11,A10G G22U,0.16
12,A10G G49A,0.07
13,A10G G49U,0.09
14,A10G G49C,0.07
15,A10C A40U,0.03
16,A10C A40G,0.04
17,A10C A40C,0.03
18,A10G C33U,0.33
19,A10G C33A,0.1
20,A10G C33G,0.07
21,C9U G48C,0.04
22,C9U G48A,0.03
23,C9U G48U,0.03
24,A10G G30C,0.07

row,Variant,self-cleavage
1,A10G G30U,0.05
2,A10G G30A,0.05
3,A10G A41U,0.76
4,A10G A41G,0.2
5,A10G A41C,0.39
6,C9U U43A,0.68
7,C9U U43C,0.16
8,C9U U43G,0.4
9,A10C G50A,0.11
10,A10C G50C,0.04
11,A10C G50U,0.04
12,C9U G51U,0.11
13,C9U G51A,0.28
14,C9U G51C,0.04
15,C9U G23A,0.12
16,C9U G23U,0.03
17,C9U G23C,0.03
18,A10C G42C,0.02
19,A10C G42A,0.03
20,A10C G42U,0.01
21,A10C U43G,0.64
22,A10C U43C,0.05
23,A10C U43A,0.39
